Measured values reported in ChEMBL document CHEMBL2062417, “Biotinylated quercetin as an intrinsic photoaffinity proteomics probe for the identification of quercetin target proteins” (Bioorg Med Chem, 2011).
Active and inactive are the calls of the source.

Assays:
[1] = target: Casein kinase II subunit beta (Homo sapiens) (UniProt P67870); assay: Binding affinity to CK2beta at 150 uM followed by UV irradiation for 30 mins with Wood's glass filtered medium pressure mercury arc light by SDS-PAGE based pull down assay
Method in brief: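 CK2 (17.5–70 nM) was mixed with 150 μM BioQ in 400 μL 10 mM PBS pH 7.2 with protease inhibitors, with or without 10 mM MgCl2 and 2 μM ATP. Samples were irradiated 30 min on ice (320–400 nm, peak 365 nm) or left unirradiated. Capture was on streptavidin agarose for 1 h, with washes in lysis buffer or 2% SDS Tris buffer, then boiling, SDS-PAGE and silver staining.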

Jurkat [2] = assay: Inhibition of heat shock-induced HSP70 expression in human Jurkat cells at 145 uM treated 2 hrs before beat shock challenge measured after 8 hrs by Western blotting; format: functional, cell-based
Method in brief: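 Jurkat cells (low basal HSP70) got 145 μM compound or DMSO vehicle for 2 h, then a 30 min 43 °C heat shock and 8 h recovery at 37 °C. HSP70 and actin were read by Western blot. Controls were unheated cells and heated cells with no additive.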

Jurkat [3] = assay: Binding affinity to quercetin binding protein in human Jurkat cells at 150 uM after 30 mins followed by denaturing wash by SDS-PAGE based pull down assay in presence of heat shock; format: cell-based
Jurkat [4] = assay: Binding affinity to quercetin binding protein in human Jurkat cells at 150 uM followed by UV irradiation for 30 mins with Wood's glass filtered medium pressure mercury arc light before cell lysis measured after denaturing wash by SDS-PAGE based pull down assay
Method in brief: (§1)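 Jurkat cells were grown in RPMI with 10% FBS (about 15×10^6 cells) and treated 2 h with 150 μM BioQ in 3% aqueous DMSO. They were heat-shocked at 43 °C for 30 min, recovered 1 h at 37 °C, and UV-irradiated (320–400 nm, peak 365 nm, 30 min, 4 °C) before or after sonication lysis. Streptavidin-agarose capture ran 1 h. Beads were washed ≥3× with lysis buffer or 2% SDS Tris pH 7.4, boiled, run on 12% SDS-PAGE and silver-stained.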

Jurkat [5] = assay: Binding affinity to quercetin binding protein in human Jurkat cells at 150 uM followed by UV irradiation for 30 mins with Wood's glass filtered medium pressure mercury arc light after cell lysis measured after denaturing wash by Western blotting based pull down assay in presence of heat shock
Method in brief: (§2)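 Streptavidin pull-downs from heat-shocked, BioQ-treated (150 μM), UV-irradiated Jurkat cells received a 2% SDS wash. Proteins were transferred from SDS gels to nitrocellulose and blocked overnight in 3% BSA at 4 °C. Blots were probed 1 h with HRP-conjugated anti-biotin antibody and developed with 4-chloro-1-naphthol/0.01% H2O2, with no-UV and no-probe controls.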

Jurkat [6] = assay: Binding affinity to quercetin binding protein in human Jurkat cells at 150 uM followed by UV irradiation for 30 mins with Wood's glass filtered medium pressure mercury arc light before cell lysis measured after denaturing wash by Western blotting based pull down assay in presence of heat shock; method in brief: as §2
[7] = target: Heat shock protein HSP 90-alpha (Homo sapiens) (UniProt P07900); assay: Binding affinity to HSP90AA1 in human Jurkat cells at 150 uM followed by UV irradiation for 30 mins with Wood's glass filtered medium pressure mercury arc light after cell lysis measured after denaturing wash by SDS-PAGE based pull down assay; method in brief: as §1
[8] = target: RuvB-like 2 (Homo sapiens) (UniProt Q9Y230); assay: Binding affinity to RUVBL2 in human Jurkat cells at 150 uM followed by UV irradiation for 30 mins with Wood's glass filtered medium pressure mercury arc light after cell lysis measured after denaturing wash by SDS-PAGE based pull down assay; method in brief: as §1
[9] = target: RuvB-like 2 (Homo sapiens) (UniProt Q9Y230); assay: Binding affinity to RUVBL2 in human Jurkat cells at 150 uM followed by UV irradiation for 30 mins with Wood's glass filtered medium pressure mercury arc light prior to cell lysis measured after denaturing wash by SDS-PAGE based pull down assay; method in brief: as §1
[10] = target: ATP synthase F(1) complex subunit beta, mitochondrial (Homo sapiens) (UniProt P06576); assay: Binding affinity to ATP5B in human Jurkat cells at 150 uM followed by UV irradiation for 30 mins with Wood's glass filtered medium pressure mercury arc light prior to cell lysis measured after denaturing wash by SDS-PAGE based pull down assay; method in brief: as §1
[11] = target: ATP synthase F(1) complex subunit alpha, mitochondrial (Homo sapiens) (UniProt P25705); assay: Binding affinity to ATP5A1 in human Jurkat cells at 150 uM followed by UV irradiation for 30 mins with Wood's glass filtered medium pressure mercury arc light prior to cell lysis measured after denaturing wash by SDS-PAGE based pull down assay; method in brief: as §1
[12] = target: Actin, cytoplasmic 1 (Homo sapiens) (UniProt P60709); assay: Binding affinity to ACTB in human Jurkat cells at 150 uM followed by UV irradiation for 30 mins with Wood's glass filtered medium pressure mercury arc light prior to cell lysis measured after denaturing wash by SDS-PAGE based pull down assay; method in brief: as §1
[13] = target: Heat shock protein HSP 90-alpha (Homo sapiens) (UniProt P07900); assay: Binding affinity to HSP90AA1 in human Jurkat cells at 150 uM followed by UV irradiation for 30 mins with Wood's glass filtered medium pressure mercury arc light prior to cell lysis measured after denaturing wash by LC-MS/MS based pull down assay
Method in brief: (§3)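 Silver-stained bands from cells irradiated before lysis were excised, destained, reduced with 10 mM DTT, alkylated with 50 mM iodoacetamide and digested with trypsin overnight. Peptides were extracted in 1% TFA/50% acetonitrile. Nano-C18 LC used a 2–50% acetonitrile gradient with 0.1% formic acid over 50 min at 260 nL/min, followed by MS/MS identification.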

[14] = target: Actin, cytoplasmic 1 (Homo sapiens) (UniProt P60709); assay: Binding affinity to ACTB in human Jurkat cells at 150 uM followed by UV irradiation for 30 mins with Wood's glass filtered medium pressure mercury arc light prior to cell lysis measured after denaturing wash by LC-MS/MS based pull down assay; method in brief: as §3

RuvB-like 2 (Homo sapiens), sequence (Q9Y230 whole entry): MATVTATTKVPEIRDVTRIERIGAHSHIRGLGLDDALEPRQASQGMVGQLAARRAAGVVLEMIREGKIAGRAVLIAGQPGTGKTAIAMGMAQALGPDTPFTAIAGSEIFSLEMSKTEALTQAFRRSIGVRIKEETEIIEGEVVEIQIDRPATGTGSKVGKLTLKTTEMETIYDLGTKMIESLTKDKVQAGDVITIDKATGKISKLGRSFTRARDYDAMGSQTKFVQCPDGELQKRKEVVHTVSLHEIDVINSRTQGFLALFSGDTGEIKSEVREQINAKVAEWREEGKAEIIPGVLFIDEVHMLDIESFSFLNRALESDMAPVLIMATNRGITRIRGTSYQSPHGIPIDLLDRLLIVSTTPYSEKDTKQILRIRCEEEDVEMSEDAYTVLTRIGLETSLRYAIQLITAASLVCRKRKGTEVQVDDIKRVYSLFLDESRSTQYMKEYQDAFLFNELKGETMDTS
ATP synthase F(1) complex subunit beta, mitochondrial (Homo sapiens), sequence (P06576 whole entry, one chain of several): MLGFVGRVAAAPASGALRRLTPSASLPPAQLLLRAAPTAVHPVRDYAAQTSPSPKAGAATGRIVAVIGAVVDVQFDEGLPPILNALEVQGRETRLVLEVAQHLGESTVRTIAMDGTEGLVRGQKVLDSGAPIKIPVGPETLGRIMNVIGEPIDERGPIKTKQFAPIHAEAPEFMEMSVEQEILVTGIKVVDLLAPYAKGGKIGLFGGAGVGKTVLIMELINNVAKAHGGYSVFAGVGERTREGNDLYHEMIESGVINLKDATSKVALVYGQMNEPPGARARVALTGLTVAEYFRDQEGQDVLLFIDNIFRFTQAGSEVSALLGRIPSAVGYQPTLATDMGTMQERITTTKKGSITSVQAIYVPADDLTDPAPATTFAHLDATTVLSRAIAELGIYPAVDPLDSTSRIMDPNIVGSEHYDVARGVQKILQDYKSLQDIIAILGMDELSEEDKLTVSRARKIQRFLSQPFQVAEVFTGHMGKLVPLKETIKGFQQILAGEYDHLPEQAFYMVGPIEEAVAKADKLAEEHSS
ATP synthase F(1) complex subunit alpha, mitochondrial (Homo sapiens), sequence (P25705 whole entry, one chain of several): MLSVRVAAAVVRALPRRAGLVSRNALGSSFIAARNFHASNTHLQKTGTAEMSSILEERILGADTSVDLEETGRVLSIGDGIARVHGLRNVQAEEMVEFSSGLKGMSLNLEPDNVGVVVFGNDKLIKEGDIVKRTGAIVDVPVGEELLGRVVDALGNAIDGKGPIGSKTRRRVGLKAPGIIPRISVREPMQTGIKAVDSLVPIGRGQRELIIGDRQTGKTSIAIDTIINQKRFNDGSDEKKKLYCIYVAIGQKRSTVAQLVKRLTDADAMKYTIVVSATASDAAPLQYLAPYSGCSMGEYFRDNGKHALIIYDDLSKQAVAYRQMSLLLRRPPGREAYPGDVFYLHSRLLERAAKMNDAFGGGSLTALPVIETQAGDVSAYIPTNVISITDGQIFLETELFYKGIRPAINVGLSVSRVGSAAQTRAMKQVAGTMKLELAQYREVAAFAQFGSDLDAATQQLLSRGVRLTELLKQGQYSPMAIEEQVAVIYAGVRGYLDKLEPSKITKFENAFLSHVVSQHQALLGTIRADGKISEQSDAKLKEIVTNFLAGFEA
Casein kinase II subunit beta (Homo sapiens), sequence (P67870 whole entry): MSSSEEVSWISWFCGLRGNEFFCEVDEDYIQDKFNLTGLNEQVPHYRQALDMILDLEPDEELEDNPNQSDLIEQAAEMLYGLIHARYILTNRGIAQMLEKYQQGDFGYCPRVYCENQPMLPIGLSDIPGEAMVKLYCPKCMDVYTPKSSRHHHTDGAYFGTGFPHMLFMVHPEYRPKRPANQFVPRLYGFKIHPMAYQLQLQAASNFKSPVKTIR

O=C(CCCC[C@@H]1SC[C@@H]2NC(=O)N[C@@H]21)NCCOCCOCCNC(=O)COc1cc(O)c2c(=O)c(O)c(-c3ccc(O)c(O)c3)oc2c1
active: Activity [1] | inhibition (Jurkat [2]) | Activity (Jurkat [3]) | Activity (Jurkat [4]) | Activity (Jurkat [5]) | Activity (Jurkat [6]) | Activity [7] | Activity [8] | Activity [9] | Activity [10] | Activity [11] | Activity [12] | Activity [13] | Activity [14]
